In the library only some 0.55% were active in any assay of this set; here they are far more common.
OXTR potentiator: human OXTR potentiation | P30559 | CHO-OTR cells, Fluo-8 calcium fluorescence, potentiator mode; 0% = oxytocin EC15, 100% = EC100 | activation, % at 3 µM | 0.061% of 320,000 active;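 active = activation above that plate's cutoff, the mean activation of tested compounds plus 3 SD, cut at about 6.6% in these data, passing the limit was not always enough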
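Material: human OTR in CHO cells. Compound: 3.0 µM, one dose. Timing: compound 6 min at room temperature before oxytocin, 100 s read. Evaluation: % activation of max/min ratio relative to oxytocin controls. Replication: single well per compound, singlicate. Signal: Fluo-8 calcium dye fluorescence.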
V1aR counter: counter-screen for oxytocin receptor agonists: human V1a receptor agonists; P37288; activation, % at 3 µM; 0.25% of 320,000 active; CHO-V1R cells, Fluo-8 calcium fluorescence, agonist mode; 0% DMSO, 100% 3 nM vasopressin;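 active = activation above the mean activation of all tested compounds plus 3 SD, per screening run, cut at about 20% in these data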;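 note: signal is peak over basal fluorescence ratio across a 100 second FLIPR read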
Target sequence (P37288 whole entry, looked up): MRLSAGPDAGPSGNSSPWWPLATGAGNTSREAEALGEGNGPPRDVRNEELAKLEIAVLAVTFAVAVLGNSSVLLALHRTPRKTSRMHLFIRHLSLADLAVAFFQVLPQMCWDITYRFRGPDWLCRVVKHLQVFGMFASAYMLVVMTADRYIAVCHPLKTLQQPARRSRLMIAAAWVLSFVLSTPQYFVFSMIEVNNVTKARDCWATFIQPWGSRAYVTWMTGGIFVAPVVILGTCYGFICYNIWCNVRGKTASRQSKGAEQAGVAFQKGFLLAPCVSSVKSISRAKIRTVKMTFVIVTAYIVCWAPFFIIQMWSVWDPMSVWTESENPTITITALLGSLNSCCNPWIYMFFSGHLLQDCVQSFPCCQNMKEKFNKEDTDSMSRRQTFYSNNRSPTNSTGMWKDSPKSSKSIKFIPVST
OXTR ag: agonists of human oxytocin receptor; P30559; activation, % at 3 µM; 0.32% of 320,000 active; CHO-OTR cells, Fluo-8 calcium fluorescence; normalized: DMSO 0%, oxytocin 100%;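 active = activation above the mean of all tested compounds plus 3 SD, cutoff set per screening run, cut at about 20% in these data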;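 note: peak over basal fluorescence ratio from a 100 s FLIPR kinetic read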
TRPML3 ag: agonists of human TRPML3 channel; 0.29% of 220,000 active; HEK293 TRPML3-YFP, Fluo-8 calcium fluorescence; 100% = the carbachol control signal; Q8TDD5; AID 1448; activation, % at 3 µM;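 active = activation above its plate's cutoff, the mean activation of the plate's test wells plus 3 SD, cut at about 12% in these data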
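system = HEK293 cells stably carrying human TRPML3-YFP | doses = one concentration, 3 µM nominal, 0.3% DMSO | timing = dye loading 1 h 37 °C then 30 min ambient, 125 s read | detection = Fluo-8 calcium dye fluorescence, ex 470-495, em 515-575 nm | benchmarks = high control carbachol 87 µM, low control DMSO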
TRPN1 ag: agonists of zebrafish TRPN1 channel; HEK293 zebrafish TRPN1-YFP, Fluo-8 calcium fluorescence; 100% = response to 87 µM carbachol; activation, % at 3 µM; 0.18% of 220,000 active;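 active = activation above its plate's cutoff, the mean activation of test wells on that plate plus 3 SD, cut at about 19% in these data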
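Material – zebrafish TRPN1-YFP in HEK293 cells · Doses – 3 µM single point · Schedule – dye 1 h 37 °C plus 30 min RT · Signal – Fluo-8 calcium fluorescence, excitation 470-495 nm, emission 515-575 nm · Read-out – % activation versus carbachol response · Control set – carbachol high, DMSO low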
TRPN1 ag 2: counter-screen for TRPML3 agonists: agonists of zebrafish TRPN1 channel; shares compounds with TRPML3 ag; activation, % at 3 µM; HEK293 zebrafish TRPN1-YFP, Fluo-8 calcium fluorescence; scaled: carbachol wells 100%, DMSO wells 0%; 10% of 310 active;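 active = mean activation over replicates above a set limit taken from the earlier TRPN1 channel primary screen, cut at about 19% in these data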
TRPML3 confirm: human TRPML3 agonism, confirmation | 80% of 310 active | AID 1526 | activation, % at 3 µM | HEK293 TRPML3-YFP, Fluo-8 calcium fluorescence; 100% set by carbachol, 0% by DMSO | shares compounds with TRPML3 ag;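 active = activation above a set limit derived from the earlier primary screen, cut at about 12% in these data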
Each line names hits and unclear results; the compound was inactive in the other large screens (follow-up assays come after a bar, where shown).

CC(C)[C@H](NC(=O)c1ccccc1Cl)C(=O)Nc1ccc(S(=O)(=O)Nc2nccs2)cc1	none (no result: TRPML3 ag, TRPN1 ag)
N#C/C(=C\c1ccncc1)c1nc2ccccc2[nH]1	none (no result: OXTR potentiator, V1aR counter, OXTR ag)
CC1=CC(C)(C)N(C(=O)CN2C(=O)c3ccccc3C2=O)c2ccccc21	TRPML3 ag 67.2 | TRPN1 ag 2 inactive | TRPML3 confirm 92.3
Cc1cc(N2CCOCC2)nc(NCc2ccccc2)n1	TRPML3 ag 15.9 | TRPN1 ag 2 20.7 | TRPML3 confirm 15.2
Cc1ccc(S(=O)(=O)N(C)c2ccc(OCC(=O)Nc3nnc(C4CC4)s3)cc2)cc1	TRPML3 ag 43.9 (no result: OXTR potentiator, V1aR counter, OXTR ag) | TRPN1 ag 2 inactive | TRPML3 confirm 52.9
COc1ccc(/C(N)=N/OC(=O)CN(C)S(=O)(=O)c2ccccc2)cc1	TRPML3 ag 105.9 (no result: OXTR potentiator, V1aR counter, OXTR ag) | TRPN1 ag 2 inactive | TRPML3 confirm 40.5
COC(=O)c1ccc(CN(c2ccccc2Cl)S(C)(=O)=O)cc1	none
CCN(CC)c1ccc2cc(-c3nc4ccccc4n3C)c(=O)oc2c1	none
C=C(C)CN1CCN(S(=O)(=O)c2ccc(C)c(N(C)S(=O)(=O)c3ccc(C)cc3)c2C)CC1	TRPML3 ag 59.8 | TRPN1 ag 2 inactive | TRPML3 confirm 77.7
O=C1/C(=C/c2cccs2)CCC/C1=C\c1cccs1	none (no result: TRPML3 ag, TRPN1 ag)
CC(NC(=O)COC(=O)c1ccc(CO)cc1)C1CC2CCC1C2 (centres undefined)	none (no result: TRPML3 ag, TRPN1 ag)
Cc1ccc(N(CC(=O)NCc2ccccn2)S(=O)(=O)c2ccccc2)cc1C	none (no result: TRPML3 ag, TRPN1 ag)
COc1ccc(S(=O)(=O)Nc2ccc(C)cc2)cc1N(C)S(=O)(=O)c1ccc(Cl)cc1	TRPML3 ag 61 | TRPN1 ag 2 inactive | TRPML3 confirm 32
COC(=O)CN(c1cc(Cl)ccc1OC)S(=O)(=O)c1ccc(C)cc1	TRPML3 ag 70 | TRPN1 ag 2 inactive | TRPML3 confirm 61
On1onc2c3cc(-c4ccccc4)nc3ccc21	TRPML3 ag 12.2 | TRPN1 ag 2 inactive | TRPML3 confirm inactive
COc1ccc(C(=O)N(NC(=O)Oc2ccccc2)C(C)(C)C)cc1	TRPML3 ag 13 | TRPN1 ag 2 inactive | TRPML3 confirm inactive
COc1ccc2c(c1OC)C(=O)N1N=C(c3ccc(O)cc3)CC21 (centres undefined)	none
O=C1c2ccccc2CCCC12N=NCC2c1cccc2ccccc12 (centres undefined)	TRPML3 ag 56.1 | TRPN1 ag 2 inactive | TRPML3 confirm 66.9
COc1ccc(C2C(C(C)=O)=C(C)N=c3s/c(=C\c4cc(C)n(C)c4C)c(=O)n32)c(OC)c1 (centres undefined)	V1aR counter 39.5, OXTR ag 34.9, TRPML3 ag 15.6 | TRPN1 ag 2 28.4 | TRPML3 confirm 17.8
O=C(Cn1nc(CNc2ccc(Br)cc2)[n+]2c1CCCCC2)c1ccc([N+](=O)[O-])cc1	none
O=C(O)c1cccc(S(=O)(=O)N2CCN(Cc3ccc4c(c3)OCO4)CC2)c1	none (no result: TRPML3 ag, TRPN1 ag)
Cc1ccc(CNC(=O)c2cccnc2Sc2cccc(Cl)c2)cc1	none
CN(C)c1ccc(/C=[N+](\[O-])C2N(c3ccccc3)C(=S)SC2(C)C)cc1 (centres undefined)	none
CCCCC1(Cc2cccc([N+](=O)[O-])c2)C(=O)N(c2ccccc2)N(c2ccccc2)C1=O	none
CN1CCC(N(C)S(=O)(=O)c2ccc(NC(=O)COc3ccc(F)cc3)cc2)CC1	none (no result: TRPML3 ag, TRPN1 ag)
CCOc1ccc(-n2cnnn2)cc1S(=O)(=O)Nc1c(C)cccc1C	TRPML3 ag 17.8 | TRPN1 ag 2 inactive | TRPML3 confirm inactive
CC(C)(C)c1ccc(OCC(=O)N(Cc2cccs2)C2CCS(=O)(=O)C2)cc1 (centres undefined)	none (no result: TRPML3 ag, TRPN1 ag)
C=CCn1c(SCCC)nc(O)cc1=O	V1aR counter 69.7, OXTR ag 47.6, TRPML3 ag 27.7 | TRPN1 ag 2 inactive | TRPML3 confirm inactive
CCCC(=O)Oc1c(S(=O)(=O)c2ccc(C)cc2)c(C)nn1C(C)(C)C	TRPML3 ag 25.7 | TRPN1 ag 2 inactive | TRPML3 confirm 84.5
CCN(CC(=O)Nc1ccccc1C(F)(F)F)C(=O)c1ccc2[nH]c3c(c2c1)CC(C)CC3 (centres undefined)	none (no result: TRPML3 ag, TRPN1 ag)

Screens from PubChem BioAssay.
